Active and inactive are the calls of the source. The rule behind the calls is not given here.
Assays:
[1] = system: MCF7; experiment: Induction of apoptosis in human MCF7 cells assessed as late apoptotic cells by Annexin V-FITC/propidium iodide staining based flow cytometric analysis (reference value: 0.29 %); type: functional
[2] = system: MCF7; experiment: Induction of cell cycle arrest in human MCF7 cells assessed as accumulation at G2/M phase at IC50 concentration incubated for 24 hrs by PI/RNase staining based flow cytometric analysis; type: functional
Outline: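 Cells were washed in ice-cold PBS, fixed in ice-cold 70% ethanol, treated with 100 µg/mL RNase and stained with 40 µg/mL PI. DNA content was read by flow cytometry, with sub-G1 compared against control.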

[3] = system: MCF7; experiment: Induction of apoptosis in human MCF7 cells assessed as necrotic cells by Annexin V-FITC/propidium iodide staining based flow cytometric analysis (reference value: 1.3 %); type: functional
[4] = system: MCF7; experiment: Induction of apoptosis in human MCF7 cells assessed as early apoptotic cells by Annexin V-FITC/propidium iodide staining based flow cytometric analysis (reference value: 0.47 %); type: functional
[5] = system: MDA-MB-468; experiment: Antiproliferative activity against human MDA-MB-468 cells measured after 48 hrs under CoCl2-induced hypoxic condition by MTT assay; type: functional, cell-based; settings: MDA-MB-468, 48 h
[6] = system: CAKI-1; experiment: Antitumor activity against human CAKI-1 cells assessed as cell growth inhibition at 10 uM incubated for 48 hrs by sulforhodamine B assay; type: functional; settings: read-out: GI
Outline: (§1)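 NCI Drug Evaluation Branch protocol: primary single-dose screen at 10 μM across a 57-line human cancer panel. Drug exposure is 48 h. Cell growth and viability are read by sulforhodamine B assay. Data are given as a mean graph of percent growth of treated cells and reported as percentage growth inhibition (GI%).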

[7] = system: MCF7; experiment: Antiproliferative activity against human MCF7 cells measured after 48 hrs under CoCl2-induced hypoxic condition by MTT assay; type: functional, cell-based; settings: MCF7, 48 h
[8] = system: Hs-578T; experiment: Antitumor activity against human HS 578T cells assessed as cell growth inhibition at 10 uM incubated for 48 hrs by sulforhodamine B assay; type: functional; settings: read-out: GI; outline: as §1
[9] = system: MCF7; experiment: Antiproliferative activity against human MCF7 cells measured after 48 hrs under normoxic condition by MTT assay; type: functional, cell-based; settings: MCF7, 48 h
[10] = system: NCI-H460; experiment: Antitumor activity against human NCI-H460 cells assessed as cell growth inhibition at 10 uM incubated for 48 hrs by sulforhodamine B assay; type: functional; settings: read-out: GI; outline: as §1
[11] = system: MDA-MB-468; experiment: Antiproliferative activity against human MDA-MB-468 cells measured after 48 hrs under normoxic condition by MTT assay; type: functional, cell-based; settings: MDA-MB-468, 48 h
[12] = system: HOP-92; experiment: Antitumor activity against human HOP92 cells assessed as cell growth inhibition at 10 uM incubated for 48 hrs by sulforhodamine B assay; type: functional; settings: read-out: GI; outline: as §1
[13] = system: HL-60(TB); experiment: Antitumor activity against human HL-60(TB) cells assessed as cell growth inhibition at 10 uM incubated for 48 hrs by sulforhodamine B assay; type: functional; settings: read-out: GI
Outline: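 Single-dose NCI-60-type screen of 57 human cancer cell lines at 10 μM under the NCI Drug Evaluation Branch protocol. Drugs exposed for 48 h; growth and viability read by sulforhodamine B assay. Data given as mean-graph percent growth of treated cells, expressed as percent growth inhibition.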

[14] = system: OVCAR-4; experiment: Antitumor activity against human OVCAR-4 cells assessed as cell growth inhibition at 10 uM incubated for 48 hrs by sulforhodamine B assay; type: functional; settings: read-out: GI; outline: as §1
[15] = system: SF-295; experiment: Antitumor activity against human SF295 cells assessed as cell growth inhibition at 10 uM incubated for 48 hrs by sulforhodamine B assay; type: functional; settings: read-out: GI; outline: as §1
[16] = system: Malme-3M; experiment: Antitumor activity against human MALME-3M cells assessed as cell growth inhibition at 10 uM incubated for 48 hrs by sulforhodamine B assay; type: functional; settings: read-out: GI; outline: as §1
[17] = system: ACHN; experiment: Antitumor activity against human ACHN cells assessed as cell growth inhibition at 10 uM incubated for 48 hrs by sulforhodamine B assay; type: functional; settings: read-out: GI; outline: as §1
[18] = system: COLO 205; experiment: Antitumor activity against human COLO205 cells assessed as cell growth inhibition at 10 uM incubated for 48 hrs by sulforhodamine B assay; type: functional; settings: read-out: GI; outline: as §1
[19] = system: SW-620; experiment: Antitumor activity against human SW620 cells assessed as cell growth inhibition at 10 uM incubated for 48 hrs by sulforhodamine B assay; type: functional; settings: read-out: GI
Outline: (§2)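 NCI one-dose screen: 57-cell-line panel exposed at 10 μM for 48 h, Drug Evaluation Branch protocol. Growth and viability read by sulforhodamine B; data given as percent growth inhibition from the mean-graph of percent growth of treated cells.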

[20] = system: UACC-257; experiment: Antitumor activity against human UACC-257 cells assessed as cell growth inhibition at 10 uM incubated for 48 hrs by sulforhodamine B assay; type: functional; settings: read-out: GI; outline: as §2
[21] = system: SK-OV-3; experiment: Antitumor activity against human SK-OV-3 cells assessed as cell growth inhibition at 10 uM incubated for 48 hrs by sulforhodamine B assay; type: functional; settings: read-out: GI; outline: as §1
[22] = system: TK-10; experiment: Antitumor activity against human TK-10 cells assessed as cell growth inhibition at 10 uM incubated for 48 hrs by sulforhodamine B assay; type: functional; settings: read-out: GI; outline: as §2
[23] = system: HCT-15; experiment: Antitumor activity against human HCT15 cells assessed as cell growth inhibition at 10 uM incubated for 48 hrs by sulforhodamine B assay; type: functional; settings: read-out: GI; outline: as §1
[24] = system: SR; experiment: Antitumor activity against human SR cells assessed as cell growth inhibition at 10 uM incubated for 48 hrs by sulforhodamine B assay; type: functional; settings: read-out: GI; outline: as §2
[25] = system: OVCAR-5; experiment: Antitumor activity against human OVCAR-5 cells assessed as cell growth inhibition at 10 uM incubated for 48 hrs by sulforhodamine B assay; type: functional; settings: read-out: GI; outline: as §1
[26] = system: MDA-MB-435; experiment: Antitumor activity against human MDA-MB-435 cells assessed as cell growth inhibition at 10 uM incubated for 48 hrs by sulforhodamine B assay; type: functional; settings: read-out: GI; outline: as §1
[27] = system: HCC 2998; experiment: Antitumor activity against human HCC2998 cells assessed as cell growth inhibition at 10 uM incubated for 48 hrs by sulforhodamine B assay; type: functional; settings: read-out: GI; outline: as §1
[28] = system: SNB-19; experiment: Antitumor activity against human SNB-19 cells assessed as cell growth inhibition at 10 uM incubated for 48 hrs by sulforhodamine B assay; type: functional; settings: read-out: GI; outline: as §1
[29] = system: HT-29; experiment: Antitumor activity against human HT-29 cells assessed as cell growth inhibition at 10 uM incubated for 48 hrs by sulforhodamine B assay; type: functional; settings: read-out: GI; outline: as §1
[30] = system: A498; experiment: Antitumor activity against human A498 cells assessed as cell growth inhibition at 10 uM incubated for 48 hrs by sulforhodamine B assay; type: functional; settings: read-out: GI; outline: as §1
[31] = system: A549; experiment: Antitumor activity against human A549/ATCC cells assessed as cell growth inhibition at 10 uM incubated for 48 hrs by sulforhodamine B assay; type: functional; settings: read-out: GI; outline: as §1
[32] = system: EKVX; experiment: Antitumor activity against human EKVX cells assessed as cell growth inhibition at 10 uM incubated for 48 hrs by sulforhodamine B assay; type: functional; settings: read-out: GI; outline: as §1
[33] = system: 786-0; experiment: Antitumor activity against human 786-0 cells assessed as cell growth inhibition at 10 uM incubated for 48 hrs by sulforhodamine B assay; type: functional; settings: read-out: GI; outline: as §1
[34] = system: NCI-H23; experiment: Antitumor activity against human NCI-H23 cells assessed as cell growth inhibition at 10 uM incubated for 48 hrs by sulforhodamine B assay; type: functional; settings: read-out: GI; outline: as §1
[35] = system: UACC-62; experiment: Antitumor activity against human UACC-62 cells assessed as cell growth inhibition at 10 uM incubated for 48 hrs by sulforhodamine B assay; type: functional; settings: read-out: GI; outline: as §2
[36] = system: SK-MEL-28; experiment: Antitumor activity against human SK-MEL-28 cells assessed as cell growth inhibition at 10 uM incubated for 48 hrs by sulforhodamine B assay; type: functional; settings: read-out: GI; outline: as §1
[37] = system: M14; experiment: Antitumor activity against human M14 cells assessed as cell growth inhibition at 10 uM incubated for 48 hrs by sulforhodamine B assay; type: functional; settings: read-out: GI; outline: as §1

Row | SMILES | IC50 [5] [µM] | inhibition of growth at 10 µM [6] [%] | IC50 [7] [µM] | inhibition of growth at 10 µM [8] [%] | IC50 [9] [µM] | inhibition of growth at 10 µM [10] [%] | IC50 [11] [µM] | inhibition of growth at 10 µM [12] [%] | inhibition of growth at 10 µM [13] [%] | inhibition of growth at 10 µM [14] [%] | inhibition of growth at 10 µM [15] [%] | inhibition of growth at 10 µM [16] [%] | inhibition of growth at 10 µM [17] [%] | inhibition of growth at 10 µM [19] [%] | inhibition of growth at 10 µM [22] [%] | inhibition of growth at 10 µM [24] [%] | inhibition of growth at 10 µM [25] [%] | inhibition of growth at 10 µM [26] [%] | inhibition of growth at 10 µM [27] [%] | inhibition of growth at 10 µM [28] [%] | other results
1 | N#Cc1c(-c2ccc(Cl)cc2)nc2c(/N=N/c3ccc(S(N)(=O)=O)cc3)c(N)nn2c1N | 19.6 | 26 | 10.3 | 30 | 2.07 | 21 | 11.4 | 29 |  |  |  |  |  |  |  |  |  |  |  |  | Activity [1]: 8.2%; Activity [2]: Active; Activity [3]: 2.17%; Activity [4]: 5.88%
2 | Cc1ccc(-c2nc3c(/N=N/c4ccc(S(N)(=O)=O)cc4)c(N)nn3c(N)c2C#N)cc1 | 3.03 | 59 | 15.1 | 61 | 6.8 | 72 | 1.37 | 80 | 97 | 48 | 51 | 51 | 100 | 83 | 34 | 71 | 21 | 48 | 48 | 42 | inhibition of growth at 10 µM [18]: 86%; inhibition of growth at 10 µM [20]: 28%; inhibition of growth at 10 µM [21]: 36%; inhibition of growth at 10 µM [23]: 18%; inhibition of growth at 10 µM [29]: 64%; inhibition of growth at 10 µM [30]: 41%; inhibition of growth at 10 µM [31]: 37%; inhibition of growth at 10 µM [32]: 30%; inhibition of growth at 10 µM [33]: 35%; inhibition of growth at 10 µM [34]: 56%; inhibition of growth at 10 µM [35]: 47%; inhibition of growth at 10 µM [36]: 47%; inhibition of growth at 10 µM [37]: 54%
3 | N#Cc1c(-c2ccc(Br)cc2)nc2c(/N=N/c3ccc(S(N)(=O)=O)cc3)c(N)nn2c1N | 10 | 47 | 7.56 | 55 | 4.77 | 63 | 6.81 | 69 | 62 | 39 | 38 | 42 | 29 | 56 | 27 | 59 | 28 | 44 | 38 | 38 | inhibition of growth at 10 µM [29]: 57%; inhibition of growth at 10 µM [30]: 35%; inhibition of growth at 10 µM [31]: 32%; inhibition of growth at 10 µM [32]: 29%; inhibition of growth at 10 µM [33]: 30%; inhibition of growth at 10 µM [34]: 36%; inhibition of growth at 10 µM [35]: 28%; inhibition of growth at 10 µM [36]: 37%; inhibition of growth at 10 µM [37]: 59%

— ChEMBL document CHEMBL4680175, “Sulfonamide-based ring-fused analogues for CAN508 as novel carbonic anhydrase inhibitors endowed with antitumor activity: Design, synthesis, and in vitro biological evaluation” (Eur J Med Chem, 2020)
